Consider four compounds from ChEMBL document CHEMBL5104225, “Synthesis and structure-activity relationship studies of N-terminal analogues of the lipopeptide antibiotics brevicidine and laterocidine” (RSC Med Chem, 2022).

One data set relates to Erythrocyte. The data set is described as follows: Hemolytic activity in sheep red blood cell assessed as hemolysis at 64 ug/ml incubated for 1 hrs relative to control. It counts as toxicity, cell-based, Ovis aries. Particulars: at 64 µg/mL. In outline: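 Defibrinated sheep erythrocytes were washed five times in PBS with 0.002% Tween20 and normalized so the positive control read 2.5–3.0 at 415 nm. Cells were mixed with peptide at 64 µg/mL and held 1 h at 37 °C, shaking 500 rpm, then centrifuged. Supernatant A415 was background-corrected against buffer and expressed as % of 0.1% Triton X-100. Run in triplicate.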

In data set [1] the test system is Escherichia coli. Description: Antibacterial activity against Escherichia coli ATCC 25922 assessed as inhibition of bacterial growth incubated for 18 hrs by CLSI protocol based method. The data set is classed as functional. In short, it runs like this: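 Broth microdilution MIC. Strain streaked from glycerol stock on sheep blood agar (16 h, 37 °C); a colony was grown in TSB at 37 °C, 220 rpm, to OD600 about 0.5. Cells were diluted in MHB to 2×10^5 CFU/mL and added 1:1 to serial dilutions in MHB in polypropylene plates.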

Data set [2] relates to Escherichia coli. The data set is described as follows: Antibacterial activity against colistin-resistant Escherichia coli ATCC 25922 carrying MCR-1 gene assessed as inhibition of bacterial growth incubated for 18 hrs by CLSI protocol based method. The data set is classed as functional. In short, it runs like this:
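Broth microdilution MIC. MCR-1 strain grown from glycerol stock in TSB with kanamycin (16 h, 37 °C, 220 rpm), diluted 100-fold in the same medium and grown to OD600 about 0.5. Cells were diluted in MHB to 2×10^5 CFU/mL and added 1:1 to serial dilutions in MHB. Incubated 18 h, 37 °C, 600 rpm; visual lowest no-growth concentration; three technical replicates.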

The subject of another data set is Klebsiella pneumoniae. Description: Antibacterial activity against Klebsiella pneumoniae ATCC 13883 assessed as inhibition of bacterial growth incubated for 18 hrs by CLSI protocol based method. It counts as functional. In short, it runs like this:
(§1)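 Single colonies from blood agar (16 h, 37 °C) grown in TSB at 37 °C, 220 rpm to OD600 ~0.5, then diluted in MHB to 2×10^5 CFU/mL. Mixed with serial MHB dilutions of DMSO stocks in polypropylene plates, sealed, and incubated 18 h at 37 °C, 600 rpm. MIC was taken as the lowest concentration with no visible growth; three technical replicates.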

The next data set concerns Acinetobacter baumannii. Description: Antibacterial activity against Acinetobacter baumannii ATCC 17961 assessed as inhibition of bacterial growth incubated for 18 hrs by CLSI protocol based method. The data set is classed as functional. In short, it runs like this:
as §1

The subject of another data set is Pseudomonas aeruginosa. The data set is described as follows: Antibacterial activity against Pseudomonas aeruginosa PAO1 assessed as inhibition of bacterial growth incubated for 18 hrs by CLSI protocol based method. It counts as functional. In outline: as §1
A further data set concerns Staphylococcus aureus. Description: Antibacterial activity against Staphylococcus aureus USA300 assessed as inhibition of bacterial growth incubated for 18 hrs by CLSI protocol based method. It counts as functional. In outline:
as §1

Values after ≈ are worked out from the molar mass of the structure shown. Bridge positions count the residues as written; N and C are the ends. Square brackets hold non-standard residues; d marks the D form. Peptide text beside a SMILES is read from it. * marks the point of attachment. Myristoyl = CCCCCCCCCCCCCC(=O)*; Lauroyl = CCCCCCCCCCCC(=O)*; dOrn = NCCC[C@@H](N)C(=O)O; Octanoyl = CCCCCCCC(=O)*; Orn = NCCC[C@H](N)C(=O)O

For the compound COLISTIN, in the data set with Erythrocyte, the Activity is reported as under 0.1%.

On to `CCCCCCCCCCCC(=O)N[C@H](CO)C(=O)N[C@H](Cc1ccc(O)cc1)C(=O)N[C@H](Cc1c[nH]c2ccccc12)C(=O)N[C@H](CCCN)C(=O)N[C@@H](CCCN)C(=O)NCC(=O)N[C@H](CCCN)C(=O)N[C@@H](Cc1c[nH]c2ccccc12)C(=O)N[C@@H]1C(=O)N[C@@H]([C@@H](C)CC)C(=O)N[C@@H](CC(N)=O)C(=O)NCC(=O)NCC(=O)O[C@@H]1C` (Lauroyl-[dS][dY][dW][dOrn][Orn]G[dOrn]WTINGG; ester 9-C), for which the minimum inhibitory concentration (MIC) was found to be 4 µg/mL (≈ 2.43 µM) with Escherichia coli [1]; 4 µg/mL (≈ 2.43 µM) in the data set on Escherichia coli [2]; 8 µg/mL (≈ 4.86 µM) in the data set on Klebsiella pneumoniae; 2 µg/mL (≈ 1.21 µM) with Acinetobacter baumannii; 8 µg/mL (≈ 4.86 µM) with Pseudomonas aeruginosa; 32 µg/mL (≈ 19.4 µM) with Staphylococcus aureus.

As to `CCCCCCCCCCCCCC(=O)N[C@H](CO)C(=O)N[C@H](Cc1ccc(O)cc1)C(=O)N[C@H](Cc1c[nH]c2ccccc12)C(=O)N[C@H](CCCN)C(=O)N[C@@H](CCCN)C(=O)NCC(=O)N[C@H](CCCN)C(=O)N[C@@H](Cc1c[nH]c2ccccc12)C(=O)N[C@@H]1C(=O)N[C@@H]([C@@H](C)CC)C(=O)N[C@@H](CC(N)=O)C(=O)NCC(=O)NCC(=O)O[C@@H]1C` (Myristoyl-[dS][dY][dW][dOrn][Orn]G[dOrn]WTINGG; ester 9-C), the minimal inhibitory concentration (MIC) with Escherichia coli [1] was determined as 8 µg/mL (≈ 4.78 µM); in the data set on Escherichia coli [2], 8 µg/mL (≈ 4.78 µM); with Klebsiella pneumoniae it was 8 µg/mL (≈ 4.78 µM); in the data set on Acinetobacter baumannii, 2 µg/mL (≈ 1.19 µM); in the data set on Pseudomonas aeruginosa it was 8 µg/mL (≈ 4.78 µM); with Staphylococcus aureus it was 16 µg/mL (≈ 9.55 µM).

Regarding `CCCCCCCC(=O)N[C@H](CO)C(=O)N[C@H](Cc1ccc(O)cc1)C(=O)N[C@H](Cc1c[nH]c2ccccc12)C(=O)N[C@H](CCCN)C(=O)N[C@@H](CCCN)C(=O)NCC(=O)N[C@H](CCCN)C(=O)N[C@@H](Cc1c[nH]c2ccccc12)C(=O)N[C@@H]1C(=O)N[C@@H]([C@@H](C)CC)C(=O)N[C@@H](CC(N)=O)C(=O)NCC(=O)NCC(=O)O[C@@H]1C` (Octanoyl-[dS][dY][dW][dOrn][Orn]G[dOrn]WTINGG; ester 9-C), the minimum inhibitory concentration (MIC) was 2 µg/mL (≈ 1.26 µM) with Escherichia coli [1]; 2 µg/mL (≈ 1.26 µM) with Escherichia coli [2]; 2 µg/mL (≈ 1.26 µM) with Klebsiella pneumoniae; 4 µg/mL (≈ 2.51 µM) in the data set with Acinetobacter baumannii; 2 µg/mL (≈ 1.26 µM) in the data set on Pseudomonas aeruginosa; over 32 µg/mL in the data set on Staphylococcus aureus.

One may read the MIC as the lowest concentration that inhibits growth of the organism.
